From ChEMBL document CHEMBL5126498, “Peptidomimetic nitrile warheads as SARS-CoV-2 3CL protease inhibitors” (RSC Med Chem, 2021) come the findings set out here.

Data set [1] concerns SARS-CoV-2. Nature of the data set: Antiviral activity against SARS-CoV-2 infected in African Green monkey Vero E6 cells assessed as reduction in viral plaques in presence of efflux inhibitor CP-100356 by plaque reduction assay. The class given is functional, organism-based. The following applies: Severe acute respiratory syndrome coronavirus 2, Vero C1008.
Data set [2] can be described thus: Cytotoxicity against human A549 cells assessed as reduction in cell viability by CCK-8 assay. The class given is toxicity, cell-based. An outline of the steps: (§1)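 Vero E6 or A549 cells were seeded at 1×10^4/well and left overnight. Compounds were added at final 50 and 200 μM in 0.5% DMSO for 24 h. CCK-8 absorbance was read at 450 nm, and viability was calculated relative to 0.5% DMSO-treated cells. Quadruplicate wells were run in one experiment, and CC50 was interpolated where possible.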

In data set [3] the target is T1, Cathepsin S (Homo sapiens, UniProt P25774). The data set is described as follows: Inhibition of human cathepsin S at 1 uM relative to control. An outline of the steps:
(§2)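 Human cathepsin S fluorometric kit assay, with compound incubated 30 min at room temperature at final 1% DMSO. […] Enzyme-control and test slopes were obtained by linear regression, and % relative inhibition was calculated per kit.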
Target sequence in this assay (P25774 115-331 limits assumed): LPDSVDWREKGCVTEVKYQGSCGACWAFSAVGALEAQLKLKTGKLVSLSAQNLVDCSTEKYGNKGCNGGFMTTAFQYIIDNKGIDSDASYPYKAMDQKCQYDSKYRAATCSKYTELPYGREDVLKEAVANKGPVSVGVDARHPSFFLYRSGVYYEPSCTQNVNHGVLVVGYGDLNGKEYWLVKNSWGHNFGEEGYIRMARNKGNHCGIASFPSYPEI

Data set [4] concerns the target T2, Procathepsin L (Homo sapiens, UniProt P07711). Nature of the data set: Inhibition of human cathepsin L at 1 uM relative to control.
Target sequence in this assay (P07711 114-333 limits assumed): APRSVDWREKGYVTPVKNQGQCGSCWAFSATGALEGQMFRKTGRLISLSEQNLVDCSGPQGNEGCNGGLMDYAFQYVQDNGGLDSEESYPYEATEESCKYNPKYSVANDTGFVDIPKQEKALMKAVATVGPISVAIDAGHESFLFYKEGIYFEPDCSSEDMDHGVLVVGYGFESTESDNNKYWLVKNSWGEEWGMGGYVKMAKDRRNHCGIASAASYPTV
Data set [5] in a line: Cytotoxicity against human A549 cells assessed as reduction in cell viability by CellTiter-Glo assay. The class given is toxicity, cell-based. In a few lines:
(§3)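 Vero E6 or A549 cells were seeded at 1×10^4/well and left overnight. Compounds were added at final 50 and 200 μM in 0.5% DMSO for 24 h. Read-out was CellTiter-Glo luminescence, with viability calculated relative to 0.5% DMSO-treated cells. Quadruplicate wells were run in one experiment, and CC50 was interpolated where possible.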

The target of data set [6] is T3, Cathepsin B (Homo sapiens, UniProt P07858). Nature of the data set: Inhibition of human cathepsin B.
Data set [7] has as its target T1, Cathepsin S. The data set is described as follows: Inhibition of human cathepsin S. In a few lines:
as §2
Target sequence in this assay (P25774 whole entry): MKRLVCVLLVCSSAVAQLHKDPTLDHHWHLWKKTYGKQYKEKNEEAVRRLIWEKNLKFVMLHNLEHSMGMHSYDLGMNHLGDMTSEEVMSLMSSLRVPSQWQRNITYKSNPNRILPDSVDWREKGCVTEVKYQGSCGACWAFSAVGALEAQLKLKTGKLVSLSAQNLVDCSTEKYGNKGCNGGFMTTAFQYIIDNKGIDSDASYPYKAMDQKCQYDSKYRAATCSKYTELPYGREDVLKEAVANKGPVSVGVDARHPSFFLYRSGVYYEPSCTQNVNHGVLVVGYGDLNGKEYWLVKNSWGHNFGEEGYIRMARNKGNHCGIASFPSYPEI

The target of data set [8] is T3, Cathepsin B. The data set is described as follows: Inhibition of human cathepsin B at 1 uM relative to control.
Data set [9] in a line: Cytotoxicity against African Green monkey Vero E6 cells assessed as reduction in cell viability by CellTiter-Glo assay. The class given is toxicity, cell-based, Vero C1008. The conditions noted are these: chlorocebus sabaeus. An outline of the steps:
as §3

Data set [10] has as its system SARS-CoV-2. The data set is described as follows: Antiviral activity against SARS-CoV-2 infected in African Green monkey Vero E6 cells assessed as reduction in viral plaques by plaque reduction assay. The conditions noted are these: Severe acute respiratory syndrome coronavirus 2, Vero C1008. The class given is functional, organism-based.
For data set [11], the target named is T2, Procathepsin L. Nature of the data set: Inhibition of human cathepsin L.
Target sequence in this assay (P07711 whole entry): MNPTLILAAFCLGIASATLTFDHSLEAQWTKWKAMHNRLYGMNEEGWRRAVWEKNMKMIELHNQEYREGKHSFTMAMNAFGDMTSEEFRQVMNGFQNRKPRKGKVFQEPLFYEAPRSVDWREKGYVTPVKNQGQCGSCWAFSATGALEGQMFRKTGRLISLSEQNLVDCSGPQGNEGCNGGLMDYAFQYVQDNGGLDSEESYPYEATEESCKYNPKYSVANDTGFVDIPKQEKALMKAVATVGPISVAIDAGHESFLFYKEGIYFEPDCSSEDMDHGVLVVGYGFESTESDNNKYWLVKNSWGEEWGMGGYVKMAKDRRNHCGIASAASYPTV
Data set [12] is described as follows: Cytotoxicity against African Green monkey Vero E6 cells assessed as reduction in cell viability by CCK-8 assay. The class given is toxicity, cell-based, Vero C1008. The conditions noted are these: chlorocebus sabaeus. In a few lines: as §1
Data set [13] has as its target Replicase polyprotein 1ab (Severe acute respiratory syndrome coronavirus 2, UniProt P0DTD1). The data set is described as follows: Inhibition of SARS-CoV-2 3CL protease by FRET assay.
Data set [14] in a line: Selectivity ratio, ratio of IC50 for inhibition of human cathepsin L to IC50 for inhibition of SARS-CoV-2 3CL protease.
Data set [15] can be described thus: Glutathione reactivity at pH 7.4 assessed as compound recovery measured after 24 hrs by LC-MS/MS method. The following applies: glutathione solution, read-out: Activity. The class given is physicochemical.
The target of data set [16] is Replicase polyprotein 1ab (Severe acute respiratory syndrome coronavirus 2) (UniProt P0DTD1). Nature of the data set: Reversible inhibition of SARS-CoV-2 3CL protease assessed as enzyme recovery measured after 4 hrs by dialysis method relative to control. Set-up: scale not given: the % may be the effect or the level left. In a few lines: (§4)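 SARS-CoV-2 3CLpro (final 2 μM) was preincubated with 20 μM inhibitor for 30 min at room temperature. Activity was compared with apo-enzyme dialysed under identical conditions.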

The target is the same in data set [17]. The data set is described as follows: Reversible inhibition of SARS-CoV-2 3CL protease assessed as enzyme recovery measured after 3 days by dialysis method relative to control. Set-up: scale not given: the % may be the effect or the level left. The following applies: time 3.0 day. An outline of the steps: as §4
Data set [18] is described as follows: Stability of the compound in presence of glutathione by LC-MS/MS method. It counts as physicochemical.
Data set [19] can be described thus: Selectivity ratio, ratio of IC50 for inhibition of human cathepsin S to IC50 for inhibition of SARS-CoV-2 3CL protease.
A short description of data set [20]: Selectivity ratio, ratio of IC50 for inhibition of human cathepsin B to IC50 for inhibition of SARS-CoV-2 3CL protease.
A short description of data set [21]: Inhibition of Enterovirus 71 3Cpro.

Regarding `COc1cc(Cl)cc2[nH]c(C(=O)N[C@@H](CC(C)C)C(=O)N[C@H](C#N)C[C@@H]3CCCNC3=O)cc12`, the EC50 with SARS-CoV-2 [1] worked out at 0.233 µM; in the data set with SARS-CoV-2 [10], 2.2 µM. Further, the 50% cytotoxic concentration (CC50) in data set [2], in data set [5], in [9] and in data set [12] was above 200 µM in each case. For the same compound, the values for the inhibition on Cathepsin S [3], against Procathepsin L [4] and against Cathepsin B [8] were 72%, 37% and below 1%, respectively. Moreover, the IC50 on Cathepsin B [6] came out at 18 µM; against Cathepsin S [7], 0.4 µM; against Procathepsin L [11] it was 0.47 µM.

As to `COc1cc(Cl)cc2[nH]c(C(=O)N[C@@H](CC(C)(C)C)C(=O)N[C@H](C#N)C[C@@H]3CCCNC3=O)cc12`, the values for the EC50 with SARS-CoV-2 [1] and in the data set with SARS-CoV-2 [10] were 0.21 µM and 1.5 µM, respectively. Also, the CC50 in [2], in data set [5], in [9] and in data set [12] was above 200 µM each time. Besides, the inhibition at Cathepsin S [3] is 64%; against Procathepsin L [4] it was 18%; against Cathepsin B [8], below 1%.

For `COc1cccc2[nH]c(C(=O)N[C@@H](CC(C)C)C(=O)N[C@@H](C[C@@H]3CCCNC3=O)C(=O)CO)cc12`, the CC50 in data set [2], in [5], in [9] and in [12] was above 200 µM throughout.

For `CC(C)C[C@H](NC(=O)c1cc2c3c(ccc2[nH]1)CCO3)C(=O)N[C@H](C#N)C[C@@H]1CCCNC1=O`, the CC50 in data set [2], in data set [5], in data set [9] and in [12] was above 200 µM in each case. In addition, the inhibition against Cathepsin S [3] is 67%; at Procathepsin L [4], 10%; against Cathepsin B [8], below 1%. In addition, the EC50 with SARS-CoV-2 [10] is above 10 µM.

For `CC(C)C[C@H](NC(=O)c1cc2c(OC(F)(F)F)cccc2[nH]1)C(=O)N[C@H](C#N)C[C@@H]1CCCNC1=O`, the EC50 in the data set on SARS-CoV-2 [1] was 0.35 µM; in the data set with SARS-CoV-2 [10] it was 2.6 µM. The CC50 in data set [2] is 90 µM; in data set [5], 90 µM; in data set [9], above 100 µM; in data set [12], above 100 µM. Moreover, the figures for the inhibition against Cathepsin S [3], against Procathepsin L [4] and on Cathepsin B [8] were 67%, 8% and below 1%, respectively. For the same compound, in data set [13], the 50% inhibitory concentration (IC50) was 0.0137 µM.

Regarding `CCOc1cccc2[nH]c(C(=O)N[C@@H](CC(C)C)C(=O)N[C@H](C#N)C[C@@H]3CCCNC3=O)cc12`, the half-maximal effective concentration (EC50) with SARS-CoV-2 [1] came out at 0.12 µM; in the data set with SARS-CoV-2 [10], 4.8 µM. Also, the CC50 in [2], in [5], in data set [9] and in [12] was above 200 µM each time. Also, the inhibition on Cathepsin S [3] is 74%; against Procathepsin L [4], below 1%; at Cathepsin B [8], below 1%.

On to `COc1cccc2[nH]c(C(=O)N[C@@H](CC(C)C)C(=O)N[C@H](C=O)C[C@@H]3CCNC3=O)cc12`, for which the CC50 in [2], in data set [5], in data set [9] and in [12] was above 200 µM in each case. Also, the inhibition against Procathepsin L [4] turned out to be 53%. Besides, the figures for the IC50 on Cathepsin B [6], at Cathepsin S [7] and at Procathepsin L [11] were 2 µM, 0.04 µM and 0.28 µM, respectively.

On to `COc1cccc2[nH]c(C(=O)N[C@@H](CC(C)C)C(=O)N[C@H](C#N)C[C@@H]3CCNC3=O)cc12`, for which the CC50 in data set [2], in data set [5], in [9] and in data set [12] was above 200 µM each time. Besides, the inhibition against Cathepsin S [3] is 78%; against Procathepsin L [4], 15%; against Cathepsin B [8], below 1%. Moreover, the IC50 on Cathepsin B [6] stood at 28 µM; at Cathepsin S [7] it was 0.7 µM; against Procathepsin L [11] it was 1.45 µM. Besides, in the data set on SARS-CoV-2 [10], the EC50 is above 5 µM.

As to `COc1cccc2[nH]c(C(=O)N[C@@H](CC(C)C)C(=O)N[C@H](C#N)C[C@@H]3CCCNC3=O)cc12`, the EC50 with SARS-CoV-2 [1] is 0.23 µM; in the data set with SARS-CoV-2 [10] it was 2.7 µM. Also, the CC50 in data set [2], in data set [5], in [9] and in [12] was above 200 µM throughout. The values for the inhibition against Cathepsin S [3], at Procathepsin L [4] and at Cathepsin B [8] were 73%, 22% and below 1%, respectively. The IC50 on Cathepsin B [6] turned out to be 32 µM; against Cathepsin S [7] it was 2.5 µM; against Procathepsin L [11], 0.64 µM. In addition, the Ratio IC50 in [14] is 48; in data set [19], 189; in [20] it was 2420. In data set [15], the remaining at 24 h was at least 90%. The Activity in data set [16] amounted to 10%; in data set [17], 45%. For the same compound, in data set [18], the Stability entry is on record as “Stable”.

Consider `CC(C)C[C@H](NC(=O)OCc1ccccc1)C(=O)N[C@@H](C[C@@H]1CCNC1=O)C(O)S(=O)(=O)O` (some centres not stated), for which the CC50 in data set [2], in data set [5], in data set [9] and in [12] was above 200 µM each time. For the same compound, the figures for the inhibition against Cathepsin S [3], against Procathepsin L [4] and against Cathepsin B [8] were 99%, 100% and 53%, respectively. The values for the IC50 on Cathepsin B [6], on Cathepsin S [7] and against Procathepsin L [11] were 1.4 µM, 0.023 µM and 0.00025 µM, respectively.

In turn, `Cc1cc(C(=O)N[C@@H](Cc2ccc(F)cc2)C(=O)N[C@H](C#N)C[C@@H]2CCCNC2=O)no1` had a half-inhibitory concentration (IC50) in data set [21] of 14.7 µM.

Compound `CC(C)C[C@H](NC(=O)[C@@H](NC(=O)[C@H](C)NC(=O)OCc1ccccc1)C(C)C)C(=O)N[C@H](C#N)CCC(N)=O` came in with an IC50 in [13] of 4.6 µM.
